Experimental data taken from ChEMBL document CHEMBL3091412, “Discovery of an irreversible HCV NS5B polymerase inhibitor” (Bioorg Med Chem Lett, 2013).
Activity calls are given as the source filed them. No cut-off for these calls is given here.

Columns and labels:
Hepatitis C virus = experiment: Antiviral activity against HCV Con1 in eplicon cells after 3 days by RT-PCR analysis; assay type: functional, organism-based, Hepacivirus hominis; settings: isolate Con1, 72 h
Procedure, shortened: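 HCV 1b-Con1 replicon cells seeded at 5000 cells/well one day before treatment; inhibitor in DMSO added as 10 serial twofold dilutions in duplicate (final 0.5% DMSO, 5% FBS). Harvested 3 days post dosing; replicon RNA quantified by real-time RT-PCR (Taqman), GAPDH RNA as endogenous control; EC50 calculated.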

[1] = Irreversible inhibition of HCV1b NS5B delta21 polymerase by radiolabeled nucleotide incorporation assay; design: species or system Hepatitis C virus subtype 1b
Enterovirus C = experiment: Inhibition of Poliovirus RNA-dependent RNA polymerase
[2] = system: Human immunodeficiency virus; experiment: Inhibition of HIV RNA-dependent DNA polymerase
Hepacivirus hominis [3] = experiment: Inhibition of HCV NS3 helicase
Hepacivirus hominis [4] = experiment: Inhibition of HCV NS3 protease
[5] = Plasma protein binding in human; assay type: ADME, cell-free; settings: read-out: PPB (converted)
[6] = Plasma protein binding in cynomolgus monkey; assay type: ADME, cell-free, Macaca fascicularis; settings: read-out: PPB (converted)
[7] = Plasma protein binding in beagle dog; assay type: ADME, cell-free, Canis lupus familiaris; settings: read-out: PPB (converted)
[8] = Plasma protein binding in Sprague-Dawley rat; assay type: ADME, cell-free; settings: read-out: PPB (converted)
[9] = Ratio of drug uptake in brain to plasma of Sprague-Dawley rat at 10 mg/kg, po; assay type: ADME, organism-based; design: dose 10 mg/kg, route oral; settings: read-out: BPR
Procedure, shortened: (§1)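 Crystalline sodium salt given orally at 10 mg/kg to fasted male Sprague Dawley rats. Liver and brain uptake were measured and reported as the mean tissue-to-plasma ratio.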

[10] = Ratio of drug uptake in liver to plasma of Sprague-Dawley rat at 10 mg/kg, po; assay type: ADME, organism-based; design: dose 10 mg/kg, route oral; procedure, shortened: as §1
[11] = Volume of distribution at steady state in beagle dog; assay type: ADME, organism-based, Canis lupus familiaris; settings: in vivo, read-out: Vdss
Procedure, shortened: (§2)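 The compound was given as a crystalline sodium salt. Pharmacokinetics were studied in Sprague Dawley rats, Cynomolgus monkeys and Beagle dogs after oral (PO) and IV dosing. Oral exposure was read as AUC, and the oral dose was 3 mpk in monkeys and dogs. Volume of distribution was taken at steady state.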

[12] = Volume of distribution at steady state in cynomolgus monkey; assay type: ADME, organism-based, Macaca fascicularis; settings: in vivo, read-out: Vdss; procedure, shortened: as §2
[13] = Volume of distribution at steady state in Sprague-Dawley rat; assay type: ADME, organism-based; settings: in vivo, read-out: Vdss; procedure, shortened: as §2
[14] = Clearance in beagle dog; assay type: ADME, organism-based, Canis lupus familiaris; settings: in vivo
[15] = Half life in iv dosed beagle dog; assay type: ADME, organism-based, Canis lupus familiaris; settings: in vivo
[16] = Oral bioavailability in beagle dog at 3 mg/kg; assay type: ADME, organism-based, Canis lupus familiaris; settings: in vivo; procedure, shortened: as §2
[17] = AUC in beagle dog at 3 mg/kg, po; assay type: ADME, organism-based, Canis lupus familiaris; design: dose 3 mg/kg, route oral; settings: plasma
Procedure, shortened: (§3)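 Given orally as crystalline sodium salt; plasma AUC determined in Sprague Dawley rats (10 mpk), Cynomolgus monkeys (3 mpk) or Beagle dogs (3 mpk).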

[18] = Clearance in cynomolgus monkey; assay type: ADME, organism-based, Macaca fascicularis; settings: in vivo
[19] = Half life in iv dosed cynomolgus monkey; assay type: ADME, organism-based, Macaca fascicularis; settings: in vivo
[20] = Oral bioavailability in cynomolgus monkey at 3 mg/kg; assay type: ADME, organism-based, Macaca fascicularis; settings: in vivo; procedure, shortened: as §2
[21] = AUC in cynomolgus monkey at 3 mg/kg, po; assay type: ADME, organism-based, Macaca fascicularis; design: dose 3 mg/kg, route oral; settings: plasma; procedure, shortened: as §3
[22] = Half life in iv dosed Sprague-Dawley rat; assay type: ADME, organism-based; settings: in vivo
[23] = Oral bioavailability in Sprague-Dawley rat at 10 mg/kg; assay type: ADME, organism-based; settings: in vivo
[24] = Clearance in Sprague-Dawley rat; assay type: ADME, organism-based; settings: in vivo
[25] = AUC in Sprague-Dawley rat at 10 mg/kg, po; assay type: ADME, organism-based; design: dose 10 mg/kg, route oral; settings: plasma; procedure, shortened: as §3

Compound Cc1cc2c(-c3ccc[nH]c3=O)c(C(=O)O)n(Cc3cc4cc(F)c(F)cc4nc3Cl)c2cc1F has an EC50 (Hepatitis C virus) of 30 nM and an IC50 [1] of 10 nM.

For Cc1cc2c(-c3ccc[nH]c3=O)c(C(=O)O)n(Cc3cc4ccccc4nc3Cl)c2cc1F, the inhibition (Enterovirus C) was “inactive”, the inhibition [2] was “inactive” and the inhibition (Hepacivirus hominis [3]) was “inactive”. The inhibition (Hepacivirus hominis [4]) was “inactive”.

Cc1cc2c(-c3ccc[nH]c3=O)c(C(=O)O)n(Cc3ccc(Cl)nc3)c2cc1F showed an EC50 (Hepatitis C virus) of over 1000 nM and an IC50 [1] of 9 nM.

Cc1cc2c(-c3ccc[nH]c3=O)c(C(=O)[O-])n(Cc3cc4ccccc4nc3Cl)c2cc1F.[Na+] showed a fraction unbound [5] of 0.003, a fraction unbound [6] of 0.005 and a fraction unbound [7] of 0.004. For the same compound, the fraction unbound [8] was 0.002, the Kp [9] was under 0.01 and the Kp [10] was 0.4. For the same compound, the Vd [11] was 1.7 L/kg, the Vd [12] was 1.2 L/kg and the Vd [13] was 0.3 L/kg. It also gave a clearance [14] of 13 mL/min/kg, a half-life [15] of 2 h and a bioavailability [16] of 38%. It also gave an AUC [17] of 3.2 µM·h, a clearance [18] of 3.5 mL/min/kg and a half-life [19] of 5 h. It also gave a bioavailability [20] of 38%, an AUC [21] of 11.5 µM·h and a half-life [22] of 7 h. The bioavailability [23] was 14%, the clearance [24] was 1.5 mL/min/kg and the AUC [25] was 35 µM·h.

In the case of COc1ccc2cc(Cn3c(C(=O)O)c(-c4ccc[nH]c4=O)c4cc(C)c(F)cc43)c(Cl)nc2c1, the EC50 (Hepatitis C virus) is reported as 10 nM and the IC50 [1] is reported as 6 nM.

For Cc1cc2c(-c3ccc[nH]c3=O)c(C(=O)O)n(Cc3cc(F)cnc3Cl)c2cc1F, the EC50 (Hepatitis C virus) was 1000 nM and the IC50 [1] was 12 nM.
